In the library only some 2.1% were active in any assay of this set; here they are far more common.
STK33 kinase inh: inhibitors of purified STK33 kinase, primary screen, biochemical, ADP-Glo luminescence, homogeneous, cell-free; inhibition, % at 10 µM; 320,000 tested, 0.073% active; Serine/threonine-protein kinase 33 (Homo sapiens), Q9BYT3; AID 2661, 2010; MBP phosphorylation;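 active = inhibition at or above 25%, using the most active replicate where run in duplicate; inactive = inhibition below 25%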
GSK3 alpha inh: blockers of GSK3A enzyme activity – biochemical, luminescence, cell-free homogeneous, HTS, primary screen | 320,000 tested, 0.1% active | inhibition, % at 10 µM | Glycogen synthase kinase-3 alpha (Homo sapiens), P49840 | GSK-3 alpha kinase, ADP-Glo luminescence, 60 min;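 active = more than half of replicates show inhibition above 20%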;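 also: GST-tagged GSK-3 alpha with peptide substrate and 25 µM ATP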
Target sequence (P49840 whole entry, looked up): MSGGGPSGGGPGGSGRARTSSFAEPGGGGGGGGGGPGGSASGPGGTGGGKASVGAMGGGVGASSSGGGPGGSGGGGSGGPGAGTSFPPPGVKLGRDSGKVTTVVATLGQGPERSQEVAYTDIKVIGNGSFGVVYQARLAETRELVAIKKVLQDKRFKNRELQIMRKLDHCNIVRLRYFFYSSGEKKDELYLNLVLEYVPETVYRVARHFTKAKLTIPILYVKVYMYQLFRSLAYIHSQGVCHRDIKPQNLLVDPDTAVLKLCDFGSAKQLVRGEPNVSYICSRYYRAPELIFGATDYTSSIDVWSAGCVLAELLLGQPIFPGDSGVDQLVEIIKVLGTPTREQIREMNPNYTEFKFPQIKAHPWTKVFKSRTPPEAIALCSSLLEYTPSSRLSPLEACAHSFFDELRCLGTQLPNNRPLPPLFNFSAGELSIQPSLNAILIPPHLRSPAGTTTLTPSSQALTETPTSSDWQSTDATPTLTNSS
MEKK2 WT-MEK5: modulators of MEK5 binding to wildtype MEKK2, primary screen, biochemical, multiplex bead flow cytometry, Alexa488-MEK5 | Mitogen-activated protein kinase kinase kinase 2 (Homo sapiens), Q9Y2U5 | Alexa488-MEK5 binding to MEKK2 WT; actives lie on both sides | binding response (% of control), % at 10 µM | 290,000 tested, 1.1% active | AID 1531, 2009; in the data active = binding response below about 67% or above about 130%
GSK3beta inhib: human GSK3beta kinase inhibitors, primary screen, biochemical, cell-free homogeneous, HTS. GST-GSK3beta kinase, ADP-Glo luminescence, 60 min; hits give low values. activity score (negative = inhibition), % at 10 µM. 300,000 tested, 0.038% active;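 active = more than half of replicate wells score below -50%, meaning over 50% inhibition versus plate controls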
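test system = GST-tagged human GSK3beta kinase, cell-free | reagent = 25 µM ATP with peptide substrate | dosing = one dose of 10 µM per compound | schedule = 60 min reaction, RT | detection = luminescent ADP-Glo measurement of ADP formed | control set = DMSO neutral wells and GW8510 at 20 µM as positive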
MEKK3 PB1 HTS: modulators of MEKK3-MEK5 PB1 binding, primary screen, biochemical, wildtype MEKK3, multiplex bead flow cytometry, Alexa488-MEK5; Mitogen-activated protein kinase kinase kinase 3 (Homo sapiens), Q99759; bead-based flow cytometry, Alexa488-MEK5 binding to MEKK3; actives lie on both sides; 0 = blocked by unlabeled MEK5, 100 = vehicle; binding response (% of control), % at 10 µM; 290,000 tested, 1.4% active;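 active = binding response more than 3 SD above or below the average of its plate-row segment, actives on both sides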;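 also: Alexa488 bead fluorescence after subtracting the streptavidin-only scavenger bead signal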
MEKK2mut PB1 HTS: MEK5 binding signal on mutant MEKK2 PB1, primary screen, biochemical, multiplex bead flow cytometry, Alexa488-MEK5; Alexa488-MEK5 binding to MEKK2 mutant; percent response, % at 10 µM; 290,000 tested, 0.35% active; AID 1530, 2009; in the data active = percent response above about 24%, passing the limit was not always enough
MEKK2wt confirm: modulators of MEK5 binding to wildtype MEKK2, confirmation, biochemical, single concentration, multiplex bead flow cytometry; 5,900 tested, 2.4% active; binding response (% of control), % at 10 µM; AID 1892, 2009; Alexa488-MEK5 binding to MEKK2 WT; actives lie on both sides; shares compounds with MEKK3 PB1 HTS; in the data active = binding response below about 16% or above about 210%; inactive = in between
MEKK2mut confirm: mutant MEKK2 PB1-MEK5 binding signal retest – biochemical, single concentration, multiplex bead flow cytometry, confirmation. shares compounds with MEKK3 PB1 HTS. Alexa488-MEK5 binding to MEKK2 mutant. percent response, % at 10 µM. 5,900 tested, 2% active; in the data active = percent response mostly above about 71%, no sharp cut-off; inactive = mostly below about 38%;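 also: higher means compound restores mutant binding toward wildtype level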
MEKK3 confirm: MEKK3 wild-type PB1 binding to MEK5, inhibitors, confirmation, biochemical, bead multiplex flow cytometry, single concentration, wildtype; shares compounds with MEKK3 PB1 HTS; Alexa488-MEK5 binding to MEKK3; hits give low values; 5,900 tested, 1.8% active; binding response (% of control), % at 10 µM; AID 1894, 2009;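 active = binding response below 72% of control, or above a set upper limit, though filed actives all read lower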;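 also: lower values mean stronger disruption of MEK5 binding to MEKK3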
Numbers stand for hits; [ ] = dose if it differs, or a comment.

Results for N/C(=N\OC(=O)COc1ccc(Cl)cc1Cl)c1ccncc1 ?
MEKK2 WT-MEK5: inactive; MEKK3 PB1 HTS: inactive; MEKK2mut PB1 HTS: inactive

Results for COc1ccc(-n2nc(C(=O)NCC(=O)NCCCN3CCCCCC3)c3ccccc3c2=O)cc1Cl ?
STK33 kinase inh: inactive; GSK3 alpha inh: inactive; MEKK2 WT-MEK5: 149.0; GSK3beta inhib: inactive; MEKK3 PB1 HTS: inactive; MEKK2mut PB1 HTS: inactive; MEKK2wt confirm: inactive; MEKK2mut confirm: inactive; MEKK3 confirm: inactive

What do the screens show for `COc1ccc(-c2ccnc(SCC(=O)c3ccc(OC)c(OC)c3)n2)cc1`?
STK33 kinase inh: inactive; GSK3 alpha inh: inactive; MEKK2 WT-MEK5: inactive; GSK3beta inhib: inactive; MEKK3 PB1 HTS: 132; MEKK2mut PB1 HTS: inactive; MEKK2wt confirm: inactive; MEKK2mut confirm: inactive; MEKK3 confirm: inactive

What do the screens show for `Cc1cccn2c(CNCCCOc3cccnc3)c(C(=O)N3CCOCC3)nc12`?
STK33 kinase inh: inactive; GSK3 alpha inh: inactive; MEKK2 WT-MEK5: inactive; GSK3beta inhib: inactive; MEKK3 PB1 HTS: inactive; MEKK2mut PB1 HTS: inactive

How did CCOc1ccc2noc3c2c1C(=O)c1ccccc1-3 do in these assays?
STK33 kinase inh: inactive; GSK3 alpha inh: inactive; GSK3beta inhib: inactive

Results for CC(C)C[C@@H](C(=O)NC1CCN(Cc2ccccc2)CC1)N1C(=O)N2CCc3c([nH]c4ccccc34)[C@@]2(C)C1=O ?
STK33 kinase inh: inactive; GSK3 alpha inh: inactive; MEKK2 WT-MEK5: 142; GSK3beta inhib: inactive; MEKK3 PB1 HTS: inactive; MEKK2mut PB1 HTS: inactive; MEKK2wt confirm: inactive; MEKK2mut confirm: inactive; MEKK3 confirm: inactive

What do the screens show for `COc1ccc(-n2nc3c(N)n[nH]c3cc2=O)cc1`?
STK33 kinase inh: inactive; MEKK2 WT-MEK5: inactive; GSK3beta inhib: inactive; MEKK3 PB1 HTS: 67[inhibitor]; MEKK2mut PB1 HTS: inactive; MEKK2wt confirm: inactive; MEKK2mut confirm: inactive; MEKK3 confirm: 68

Results for Cc1nc2ccccc2c2oc(C(=O)N3CCN(C4CCCCC4)CC3)cc12 ?
STK33 kinase inh: inactive; MEKK2 WT-MEK5: inactive; GSK3beta inhib: inactive; MEKK3 PB1 HTS: inactive; MEKK2mut PB1 HTS: inactive

What do the screens show for `Cc1ccc(NC(=O)CSc2ccc(-c3ccc4c(c3)OCO4)nn2)cc1F`?
STK33 kinase inh: inactive; GSK3 alpha inh: inactive; MEKK2 WT-MEK5: inactive; GSK3beta inhib: inactive; MEKK3 PB1 HTS: 132.0; MEKK2mut PB1 HTS: inactive; MEKK2wt confirm: inactive; MEKK2mut confirm: inactive; MEKK3 confirm: inactive

Results for C=CCSC1=N/C(=C\c2cccnc2)C(=O)N1c1ccc(OC)cc1 ?
STK33 kinase inh: inactive; GSK3 alpha inh: inactive; MEKK2 WT-MEK5: inactive; GSK3beta inhib: inactive; MEKK3 PB1 HTS: inactive; MEKK2mut PB1 HTS: inactive

What do the screens show for `COc1ccc([N+](=O)[O-])cc1/C=N/NC(=O)CNC(=O)c1cccc(F)c1`?
STK33 kinase inh: inactive; GSK3 alpha inh: inactive; MEKK2 WT-MEK5: inactive; GSK3beta inhib: inactive; MEKK3 PB1 HTS: inactive; MEKK2mut PB1 HTS: inactive

Results for Cn1c(=O)[nH]c(=O)c2c1nc(SCC(=O)O)n2CCCc1ccccc1 ?
STK33 kinase inh: inactive; GSK3 alpha inh: inactive; MEKK2 WT-MEK5: inactive; GSK3beta inhib: inactive; MEKK3 PB1 HTS: inactive; MEKK2mut PB1 HTS: inactive

What do the screens show for `c1ccc(Nc2nc(N3CCCC3)nc(N3CCOCC3)n2)cc1`?
STK33 kinase inh: inactive; GSK3 alpha inh: inactive; MEKK2 WT-MEK5: inactive; GSK3beta inhib: inactive; MEKK3 PB1 HTS: inactive; MEKK2mut PB1 HTS: inactive

What do the screens show for `CCOC(=O)c1c(NC(=O)c2cccs2)sc2c1CCC2`?
STK33 kinase inh: inactive; GSK3 alpha inh: inactive; MEKK2 WT-MEK5: inactive; GSK3beta inhib: inactive; MEKK3 PB1 HTS: inactive; MEKK2mut PB1 HTS: inactive

Results for Cc1cc(N2CCC(C)CC2)nc2cccc(O)c12 ?
STK33 kinase inh: inactive; GSK3 alpha inh: inactive; MEKK2 WT-MEK5: inactive; GSK3beta inhib: inactive; MEKK3 PB1 HTS: inactive; MEKK2mut PB1 HTS: inactive

Results for O=S(=O)(/C=C/c1ccccc1)c1ccccc1 ?
STK33 kinase inh: inactive; GSK3 alpha inh: inactive; MEKK2 WT-MEK5: inactive; GSK3beta inhib: inactive; MEKK3 PB1 HTS: 126.0; MEKK2mut PB1 HTS: inactive; MEKK2wt confirm: inactive; MEKK2mut confirm: inactive; MEKK3 confirm: inactive

What do the screens show for `Cc1ccc(N2C(=O)C3C(c4ccccc4)N4CCCN4C3(C)C2=O)cc1` (stereo not given)?
STK33 kinase inh: inactive; GSK3 alpha inh: inactive; MEKK2 WT-MEK5: inactive; GSK3beta inhib: inactive; MEKK3 PB1 HTS: 66[inhibitor]; MEKK2mut PB1 HTS: inactive; MEKK2wt confirm: inactive; MEKK2mut confirm: inactive; MEKK3 confirm: inactive

How did Cc1[nH]c2ccccc2c1C(=O)COc1ccccc1 do in these assays?
STK33 kinase inh: inactive; GSK3 alpha inh: inactive; MEKK2 WT-MEK5: inactive; GSK3beta inhib: inactive; MEKK3 PB1 HTS: 142; MEKK2mut PB1 HTS: inactive; MEKK2wt confirm: inactive; MEKK2mut confirm: inactive; MEKK3 confirm: inactive

Results for CNC(=S)N/N=C/c1ccccc1Cl ?
STK33 kinase inh: inactive; GSK3 alpha inh: inactive; MEKK2 WT-MEK5: inactive; GSK3beta inhib: inactive; MEKK3 PB1 HTS: 142; MEKK2mut PB1 HTS: inactive; MEKK2wt confirm: inactive; MEKK2mut confirm: inactive; MEKK3 confirm: inactive

How did COC(=O)CN1C(=O)N/C(=C/c2cc(OC)c(OC)cc2C)C1=O do in these assays?
STK33 kinase inh: inactive; GSK3 alpha inh: inactive; MEKK2 WT-MEK5: inactive; GSK3beta inhib: inactive; MEKK3 PB1 HTS: inactive; MEKK2mut PB1 HTS: inactive

Results for COc1ccc([N+](=O)[O-])cc1/C=N/NC(=O)CNC(=O)C(c1ccccc1)c1ccccc1 ?
STK33 kinase inh: inactive; GSK3 alpha inh: inactive; MEKK2 WT-MEK5: inactive; GSK3beta inhib: inactive; MEKK3 PB1 HTS: 165.0; MEKK2mut PB1 HTS: inactive; MEKK2wt confirm: inactive; MEKK2mut confirm: inactive; MEKK3 confirm: inactive

Screens from PubChem BioAssay.
